Bioassay records deposited in PubChem by several laboratories.
Lmaj promast – Leishmania major promastigote growth inhibition, primary screen | Leishmania major promastigotes, resazurin fluorescence viability | inhibition, % at 10 µM | hit rate 9% among 200,000; in the data active means inhibition above about 50%;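 further: promastigotes grown with compound for 44 hours at 28 °C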
MPTP block – mitochondrial permeability transition pore inhibitors, primary screen, biochemical, isolated mouse mitochondria, absorbance; inhibition, % at 10 µM; Ca2+ swelling absorbance, 30 min; hit rate 1.4% among 360,000;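 active means inhibition of 50% or more, scaled per plate between neutral and stimulator controls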
Lipid droplet – inhibitors of hepatocyte lipid droplet formation, primary screen, imaging, high-throughput imaging, BODIPY stain; AML12 mouse hepatocytes, oleate lipid droplets; inhibition, % at 6.5 µM; AID 1656, 2009; hit rate 0.4% among 240,000;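 active means lipid droplet intensity inhibited by at least 50%, with more than 500 cells counted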
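Material: mouse AML12 hepatocyte cell line, fixed after treatment; Timing: compound with oleate, overnight; Technique: high-content imaging of BODIPY-stained droplets and DAPI nuclei; Probe or stimulus: oleate, 100 µM final; Dosing: compound at 6.5 µM only.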
Redox H2O2 prof – compounds producing H2O2 with reducing agent – biochemical, NIH compound library profiling, artefact control for MLSCN library redox annotation, primary screen. DTT-dependent redox cycling H2O2, phenol red/HRP absorbance; 100% = 100 µM peroxide control, 0% = buffer. activation, % at 10 µM. hit rate 0.03% among 200,000. AID 878, 2007;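 active means activation of at least 50% relative to the plate's high and low controls in the primary single-dose screen; inactive means activation below 50%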;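 further: compound incubated with DTT at 0.8 mM final as the reducing agent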
T cruzi inh – inhibitors of intracellular T. cruzi growth, primary screen, luminescence, NIH3T3 host cells | T. cruzi beta-gal in NIH3T3, 90 h | inhibition, % (concentration not given with the values) | hit rate 1.4% among 300,000;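 active means mean inhibition across valid replicates above about 55%, limit read from the data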;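 further: signal also drops with host cell toxicity which is not excluded here; higher percent means less beta-gal luminescence so fewer parasites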
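Test system: β-gal T. cruzi (Tulahuen C4) inside NIH/3T3 cells / Quantity: 5,000 cells/well / Measured by: luminescence from GalScreen with 0.05% NP40, read after 60 min / Medium: DMEM plus 2% FBS / Measure: parasite load inhibition, % / Reagent: Tulahuen C4 trypomastigotes, 5000/well / Schedule: co-culture of at least 90 h after 3 h attachment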
Large screens that a line does not name were inactive. This is one part of a sample in which hits are shown more often than they occur.

CC(NC(=O)c1ccncc1)c1ccc(Cl)cc1Cl (configuration not stated)	none (no result: Lmaj promast, Redox H2O2 prof)
CCOC(=O)N1CCC(N2CCN(Cc3ccccc3)C(CCO)C2)CC1 (configuration not stated)	Lmaj promast 50.1
COc1ccc(CN2CCCC(CO)(Cc3ccc(F)cc3)C2)cc1C (configuration not stated)	T cruzi inh 58 (no result: Lmaj promast, Redox H2O2 prof)
Cc1ccc(C)c(NC(=S)c2ccccn2)c1	Lmaj promast 98 (no result: Lipid droplet)
Cc1nn(CC(=O)OCC(=O)Nc2c(C(C)C)cccc2C(C)C)c(C)c1[N+](=O)[O-]	Lmaj promast 51.0
CCSC1=NC(C)(C)C=C(C)N1	none
Cc1ccccc1CN1CCN(CC2CC3C=CC2C3)CC1 (configuration not stated)	Lmaj promast 87.4
Cc1ccc2c(c1)/C(=N/OS(=O)(=O)c1ccccc1)CCS2	none (no result: Lipid droplet)
CC(C)OC(=O)c1c(NC(=O)Cn2cnc([N+](=O)[O-])n2)sc2c1CCCC2	Lmaj promast 85, T cruzi inh 105
Cc1ccc(C)c(NC(=O)Cn2nc([N+](=O)[O-])c(Br)c2C)c1	Lmaj promast 73
Cc1ccnc(NC(=O)Cn2c(=O)oc3ccccc32)c1	none (no result: Lmaj promast, Redox H2O2 prof)
CCCCOC(=O)/C(=C\c1ccc([N+](=O)[O-])o1)NC(=O)c1ccccc1	Lmaj promast 83
O=C(NCCc1nnc2ccc(NCCCN3CCOCC3)nn12)c1ccccc1	none (no result: Lmaj promast, Redox H2O2 prof)
CC(NC(=O)Nc1ccc([N+](=O)[O-])cc1)C(c1ccccc1)N1CCOCC1 (configuration not stated)	none
Cc1ccc(C(=O)N2CCN3C(=O)c4ccccc4C23c2ccc(Cl)cc2)cc1 (configuration not stated)	Lmaj promast 94
O=C(NC(C(=O)N/N=C/c1ccccn1)c1n[nH]c(=O)c2ccccc12)c1ccccc1 (configuration not stated)	none (no result: Lmaj promast, Redox H2O2 prof)
O=C(CN1CCN(Cc2ccccc2)CC1)N=Nc1c(O)[nH]c2ccccc12	Lmaj promast 96.2
Cc1nn(C2CCS(=O)(=O)C2)c(Cl)c1/C=C/C(=O)OCC(=O)Nc1ccccc1OC(F)F (configuration not stated)	Lmaj promast 51
CC1(C)CC(NNCCC#N)=CC(=[N+]2CCCC2)C1	none
COc1ccc(NC(=O)CC2C(=O)N(C)C(=S)N2Cc2cccs2)cc1 (configuration not stated)	Lmaj promast 53.5
COc1ccc(CCN(Cc2cccs2)S(=O)(=O)c2ccc(C(=O)O)cc2)cc1OC	none
Cc1cccc(-n2c(SCc3ccc([N+](=O)[O-])cc3)nnc2-c2c[nH]c3ccccc23)c1	T cruzi inh 66
COc1ccccc1NC(=O)c1cccc(NC(=O)c2ccco2)c1	Lmaj promast 87.9
CN(Cc1cccs1)C(=O)c1cccc(S(=O)(=O)N2CCCCCC2)c1	none (no result: Lmaj promast, Lipid droplet, Redox H2O2 prof, T cruzi inh)
CCN(CC)Cc1cc2[nH]c3c4ccc(Cl)cc4ncc3c2cc1OC	T cruzi inh 61.8 (no result: Lmaj promast, Redox H2O2 prof)
O=C(C[n+]1cc(-c2ccc(Cl)cc2)n2c1CCC2)N1c2ccccc2Sc2ccccc21	Lmaj promast 81
O=C1/C(=C/c2ccc(N3CCOCC3)o2)SC(=Nc2ccccc2)N1CCc1c[nH]c2ccccc12	Lmaj promast 100, T cruzi inh 71 (no result: Lipid droplet)
CC1=CCC2C(=O)N(CCc3c[nH]c4ccccc34)C(=O)C2C1 (configuration not stated)	Lmaj promast 98
CCOc1ccc(-n2c(SCC(=O)Nc3cc(OC)c([N+](=O)[O-])cc3C)nc3ccccc32)cc1	Lmaj promast 97.7
Brc1ccc2c(c1)C(c1ccc(N3CCOCC3)cc1)=NNC(c1cccs1)=N2	Lmaj promast 78
CSCCC(NC(=O)c1cccc(S(=O)(=O)N2CCOCC2)c1)C(=O)Nc1ccc(F)cc1 (configuration not stated)	Lmaj promast 72.5
CCCCCC(C)NC(=O)c1cc(S(=O)(=O)N2CCCCC2)ccc1N1CCOCC1 (configuration not stated)	none (no result: Lmaj promast, Lipid droplet, Redox H2O2 prof, T cruzi inh)
O=C(COC(=O)c1ccc(Cl)c([N+](=O)[O-])c1)Nc1ccccc1OC(F)F	Lmaj promast 58
NC(=O)c1ccc(N=Nc2c(-c3ccccc3)[nH]n(-c3ccccc3)c2=O)cc1	none (no result: MPTP block)
COc1ccc(S(=O)(=O)n2nc(-c3ccc(Cl)cc3)cc2N)cc1	none (no result: Lmaj promast, Redox H2O2 prof)
CCNC(=S)Nc1cc(OCC)c(N2CCOCC2)cc1OCC	Lmaj promast 63.7 (no result: Redox H2O2 prof)
CC(C)CC(=O)NS(=O)(=O)c1ccc(NS(C)(=O)=O)cc1	none
O=C1CCN=C(Nc2ccc(F)cc2)N1Cc1ccccc1	Lmaj promast 72
